E-selectin induc = induces E-selectin expression in human endothelial cells; HUVEC E-selectin immunofluorescence imaging; normalized: neutral wells 0, TNF-alpha wells 100; actives 0.37% (n = 260,000); P16581; activation, % at 7.58 µM; AID 686992;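 active = mean E-selectin-positive cell signal at least 10% of the positive control, reached in at least 60% of replicates, without over 20% cell loss; inconclusive = no rule given, readout overlaps actives, possibly toxicity-flagged; inactive = the rest, including those meeting only one limit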
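Material: HUVEC primary endothelial cells; Amount: 3,000 cells per well; Dosing: single concentration; Medium: EGM-2 growth medium on 0.1% gelatin-coated wells; Read-out basis: percent E-selectin-positive cells; Signal: immunofluorescence imaging; Control set: TNF-alpha, DMSO.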
AF4-AF9 inh = blocks AF4 peptide binding to human AF9. P42568. AlphaScreen, biotin-AF4 peptide binding to FLAG-AF9. inhibition, % at 10 µM. actives 0.47% (n = 350,000). AID 651704;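 active = every replicate reaching a set inhibition limit, whatever the replicate mean, cut at about 25% in these data; inconclusive = mean inhibition reaches that limit but some replicates miss it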
GSIS activator = primary screen for activators of insulin secretion dependent on glucose, INS-1E cells, GLuc reporter luminescence | INS-1E GLuc reporter insulin secretion, 2-3 h | activation, % at 16.6 µM | actives 0.61% (n = 370,000) | AID 743287;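 active = lowest replicate activation of at least 40%, so every replicate reaches that level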
RAD52 anneal inh = blocks human RAD52 DNA annealing. recombinant RAD52 DNA annealing, FRET fluorescence. inhibition, % at 18.7 µM. actives 0.46% (n = 360,000). AID 651710;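 active = every replicate showing at least 50% inhibition; inconclusive = mean inhibition at least 50% but not in every replicate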
RAD54 inh = RAD54 (human) branch migration inhibition | inhibition, % at 10.4 µM | Q92698 | actives 0.14% (n = 360,000) | RAD54 Holliday junction branch migration, FAM/BHQ fluorescence;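 active = mean normalized replicate activity at least 40 and at least half of replicates scoring 40 or more; inconclusive = only one of the two criteria met; inactive = mean below 40 and under half of replicates reaching 40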;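 also: inhibitors cause a drop in the FAM fluorescence signal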
Target sequence (Q92698 whole entry, looked up): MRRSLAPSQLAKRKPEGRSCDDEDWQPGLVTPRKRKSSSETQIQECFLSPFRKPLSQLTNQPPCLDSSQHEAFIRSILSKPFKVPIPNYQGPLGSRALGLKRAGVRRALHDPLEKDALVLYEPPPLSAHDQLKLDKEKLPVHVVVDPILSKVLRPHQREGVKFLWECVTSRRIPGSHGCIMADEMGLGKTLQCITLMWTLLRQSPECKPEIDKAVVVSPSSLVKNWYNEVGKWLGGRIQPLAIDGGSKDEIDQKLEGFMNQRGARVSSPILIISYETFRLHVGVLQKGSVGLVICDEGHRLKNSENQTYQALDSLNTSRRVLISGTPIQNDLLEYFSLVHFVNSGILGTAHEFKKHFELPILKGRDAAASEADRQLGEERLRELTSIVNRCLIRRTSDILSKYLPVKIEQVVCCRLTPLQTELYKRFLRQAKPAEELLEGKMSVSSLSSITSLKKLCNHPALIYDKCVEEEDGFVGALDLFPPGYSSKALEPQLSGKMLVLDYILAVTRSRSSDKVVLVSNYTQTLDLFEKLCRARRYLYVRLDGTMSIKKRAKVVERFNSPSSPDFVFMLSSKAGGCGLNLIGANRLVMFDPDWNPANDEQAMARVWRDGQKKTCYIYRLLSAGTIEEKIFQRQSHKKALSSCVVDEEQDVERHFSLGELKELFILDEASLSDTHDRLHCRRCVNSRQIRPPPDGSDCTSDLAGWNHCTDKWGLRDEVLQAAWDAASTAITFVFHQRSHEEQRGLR
Ecoli rRNA inh = inhibitors of bacterial rRNA selective over humanized ribosomes; E. coli WT GFP vs humanized-ribosome RFP mutants, fluorescence, 24 h; stronger effect = lower value; DMSO median 0, no signal -100; GFP signal change (wild-type ribosome), % (concentration not given with the values); actives 1.6% (n = 350,000); AID 720706;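 active = significant combined selectivity score with lowered wild-type GFP, culture density cut under 30%, mutant RFP and density less affected; inactive = any of these conditions unmet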
AID977621 = wild-type E. coli growth inhibition versus H69 humanized strain – H69 mutant RFP, wild-type GFP, cherry-pick, dose response; shares compounds with Ecoli rRNA inh; 1,900 tested, under 10 active; activity change, negative = inhibition at 50 µM; fluorescence, 24 h; AID 977621;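 active = Wild-type ribosome reporter drop at least double the humanized mutant ribosome reporter drop, growth loss under a set limit; inconclusive = no clear call, values can overlap the other calls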;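 also: wild-type GFP and H69 mutant RFP strains grown together 50/50 in each well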
AID977628 = E. coli growth inhibition, wild-type GFP versus h24 humanized RFP strain, dose response, h24 mutant RFP vs wild-type GFP, cherry-pick; shares compounds with Ecoli rRNA inh; E. coli WT GFP strain growth, fluorescence, 24 h; activity change, negative = inhibition at 50 µM; 1,900 tested, under 10 active;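 active = compound lowering the normal-ribosome reporter at least twice as much as the humanized-ribosome reporter, growth loss under a set limit; inconclusive = no clear call, values can overlap the other calls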;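 also: wild-type GFP and h24 humanized RFP strains co-cultured 1 to 1 per well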
Of the large screens only hits and unclear results are named; the others gave an inactive call (follow-up assays come after a bar, where shown). Most compounds without a hit are left out; they make up all but 2.6% or so of the library.

CN1C(=O)c2cc(NC(=O)c3cccs3)ccc2OC[C@@H]2O[C@@H](CC(=O)NCCN3CCCCC3)CC[C@H]21	none
C=Cc1ccc(COC(=O)c2cn(CC)c3nc(C)ccc3c2=O)cc1	none (no result: E-selectin induc)
O=C(Nc1ccccc1)c1cc(N2CCOCC2)nc2ccccc12	none (no result: E-selectin induc, AF4-AF9 inh, GSIS activator, RAD52 anneal inh, Ecoli rRNA inh)
CCNC(=O)C[C@@H]1CC[C@@H]2[C@@H](COc3ccc(NS(=O)(=O)c4ccccc4C)cc3C(=O)N2C)O1	none
COc1ccc2c3c(n(C)c2c1)[C@H](CO)NCC31CCN(Cc2ccc(F)cc2)CC1	none (no result: E-selectin induc, AF4-AF9 inh, RAD52 anneal inh, RAD54 inh)
COc1ccc(CC(=O)NCc2csc(-c3cccs3)n2)cc1OC	Ecoli rRNA inh -20 (no result: E-selectin induc, RAD54 inh) | AID977621 inactive
Cc1cc(C(N)=O)nn1-c1c(Cl)cc(Cl)cc1Cl	Ecoli rRNA inh -31 (no result: RAD54 inh) | AID977621 inactive
COc1ccc(S(=O)(=O)Nc2ccc3c(c2)C(=O)N(C)C[C@H](OC)[C@H](C)CN[C@@H](C)CO3)cc1	none
COc1ccc(CNc2c(C(=O)O)cnc3c2cnn3C)cc1	none (no result: E-selectin induc)
O=C([C@@H]1[C@@H](CO)[C@@H]2Cn3c(cccc3=O)[C@@H]2N1C(=O)CC1CC1)N1CCCCC1	none
c1ccc(Sc2ncnc3ccccc23)cc1	Ecoli rRNA inh -18 (no result: E-selectin induc) | AID977628 inconclusive
COC(C(=O)Nc1ccnn1C1CCN(Cc2ccc(Cl)s2)CC1)c1ccccc1 (stereo unspecified)	Ecoli rRNA inh -22 (no result: E-selectin induc) | AID977621 inactive | AID977628 inactive
COc1ccc(NC(=O)Nc2ccc3c(c2)C(=O)N([C@@H](C)CO)C[C@H](C)[C@H](CN(C)C(=O)NC2CCCCC2)OCCCC[C@H](C)O3)cc1	none
O=C(Cc1ccc(Br)cc1)NCCc1ccc(F)cc1	none (no result: E-selectin induc)
COc1ccccc1NC(=O)N(C)C[C@H]1OCc2ccccc2-c2ccccc2C(=O)N([C@H](C)CO)C[C@@H]1C	none (no result: E-selectin induc, AF4-AF9 inh, RAD52 anneal inh, RAD54 inh)
Cc1ccc(C(=O)c2ccccc2C(=O)OCC(=O)NC(C)(C)C)cc1	Ecoli rRNA inh -20 | AID977621 inactive
CS(=O)(=O)N(CC(=O)N1CCc2ccccc2C1)c1cccc(Br)c1	Ecoli rRNA inh -23 (no result: E-selectin induc, GSIS activator) | AID977621 inactive | AID977628 inconclusive
CCOC(=O)c1c(C)nsc1NCc1ccccc1	Ecoli rRNA inh -28.9 (no result: E-selectin induc, AF4-AF9 inh, RAD54 inh) | AID977621 inactive
O=C(Nc1ccc(Br)cc1)c1cccnc1N1CCCCC1	Ecoli rRNA inh -34 (no result: E-selectin induc) | AID977621 inactive | AID977628 inactive
NC(=O)C1CCN(c2cc(Cl)ccc2[N+](=O)[O-])CC1	Ecoli rRNA inh -22.1 (no result: GSIS activator, RAD54 inh) | AID977621 inactive
CC(=O)c1c(C)[nH]c(C(=O)Nc2nc(C)cs2)c1C	Ecoli rRNA inh -21.2 (no result: GSIS activator) | AID977621 inactive | AID977628 inactive
COc1cccc(CNC(=O)c2ccc3c(c2)S(=O)(=O)N=C2CCCCCN23)c1	none (no result: E-selectin induc)
CN(C)CC(=O)N1CCCCN2[C@H](C1)[C@H](c1ccc(/C=C/c3ccccc3)cc1)[C@@H]2CO	none
C[C@@H]1CCCCO[C@@H](CN(C)C(=O)CCCN(C)C)[C@@H](C)CN([C@H](C)CO)C(=O)c2cc(NC(=O)c3ccncc3)ccc2O1	none (no result: AF4-AF9 inh, RAD52 anneal inh)
C[C@@H]1CN([C@H](C)CO)C(=O)c2cc(NS(=O)(=O)c3cccs3)ccc2O[C@@H]1CN(C)S(C)(=O)=O	none
COc1cccc(-c2ccc3c(c2)O[C@H](CN(C)Cc2cncnc2)[C@@H](C)CN([C@H](C)CO)S3(=O)=O)c1	none
Cc1ccccc1S(=O)(=O)N1[C@H](C#N)[C@H](c2ccc(-c3ccccc3)cc2)[C@@H]1CO	none
C[C@@H]1CCCCO[C@@H](CN(C)C(=O)c2ccccc2)[C@H](C)CN([C@@H](C)CO)C(=O)c2cc(NC(=O)Cc3ccccc3)ccc2O1	Ecoli rRNA inh -25.0 | AID977628 inconclusive
COc1ccc(CCN2C(=O)CC(Cc3cccc(C)c3)C2=O)cc1OC (stereo unspecified)	none (no result: E-selectin induc, RAD54 inh)
Cc1noc(C)c1COc1cccc(C(=O)N2CCc3ccccc32)c1	Ecoli rRNA inh -41 | AID977621 inactive | AID977628 inactive
CS(=O)(=O)c1ccc(Cl)c(NC(=O)CSc2nncn2-c2ccccc2)c1	Ecoli rRNA inh -22 (no result: E-selectin induc) | AID977621 inactive | AID977628 inactive
CC(C)C[C@H]1COc2cc(Br)ccc2S(=O)(=O)N1	Ecoli rRNA inh -22 | AID977621 inactive | AID977628 inconclusive
COc1ccc(CC(=O)Nc2cc(S(=O)(=O)Nc3ccc(OC)cc3)ccc2OC)cc1	Ecoli rRNA inh -18 (no result: E-selectin induc) | AID977621 inactive | AID977628 inactive
C[C@@H]1CCCCO[C@H](CN(C)S(C)(=O)=O)[C@H](C)CN([C@@H](C)CO)C(=O)c2cc(NC(=O)Nc3cccc4ccccc34)ccc2O1	none
C[C@@H]1CN([C@@H](C)CO)C(=O)c2cc(NC(=O)Nc3ccc4c(c3)OCO4)ccc2O[C@H]1CN(C)S(=O)(=O)c1ccc(F)cc1	none
CC(C)Cn1c(=O)c2ccccc2c2ccccc2c1=O	Ecoli rRNA inh -27.9 (no result: E-selectin induc) | AID977621 inactive
C[C@H](CO)N1C[C@H](C)[C@@H](CN(C)CC2CC2)Oc2ccc(N(C)C)cc2CC1=O	none
C[C@@H]1CCCCO[C@@H](CN(C)C)[C@H](C)CN([C@@H](C)CO)C(=O)c2cc(NC(=O)Nc3cccc4ccccc34)ccc2O1	none | AID977621 inactive | AID977628 inactive
COc1ccccc1C(=O)COC(=O)c1cccs1	Ecoli rRNA inh -23.9 | AID977621 inactive | AID977628 inactive
CN(C)C(=O)C[C@H]1CC[C@@H](NC(=O)C2CC2)[C@H](CO)O1	none
O=c1oc(-c2cccc(Cl)c2)nc2c1cnn2-c1ccccc1	none (no result: E-selectin induc, AF4-AF9 inh, RAD52 anneal inh, Ecoli rRNA inh)
CCCCc1c(C)nc2ccccc2c1SCCC(=O)O	none (no result: E-selectin induc)
Cc1ccc2nc(N(CCN(C)C)C(=O)C3CCN(S(=O)(=O)c4cccs4)CC3)sc2c1	Ecoli rRNA inh -11 (no result: E-selectin induc) | AID977621 inconclusive
c1ccc(CSCc2ccccc2)cc1	Ecoli rRNA inh -25 (no result: E-selectin induc) | AID977621 inactive | AID977628 inactive
O=C(NCc1ccccc1)c1ccc(-c2cn[nH]c2)c2ccoc12	Ecoli rRNA inh -20 | AID977621 inactive | AID977628 inactive
CCCCc1ccc(S(=O)(=O)Nc2ccc(C)c(NS(C)(=O)=O)c2)cc1	Ecoli rRNA inh -35 (no result: E-selectin induc) | AID977621 inactive
Nc1ccccc1Nc1ccc([N+](=O)[O-])cc1[N+](=O)[O-]	Ecoli rRNA inh -24 (no result: RAD54 inh) | AID977621 inactive | AID977628 inactive
